Tests used:
[1] = Antiplatelet activity in pig platelet assessed as inhibition of ADP-induced aggregation measured for 5 mins by aggregometry (reference value: 50.16 +/- 3.65%); format: functional, cell-based; conditions: Sus scrofa
[2] = Antiplatelet activity in pig platelet assessed as inhibition of platelet activating factor-induced aggregation measured for 5 mins by aggregometry (reference value: 52.30 +/- 1.78%); format: functional, cell-based; conditions: Sus scrofa
[3] = Antiplatelet activity in pig platelet assessed as inhibition of arachidonic acid-induced aggregation measured for 5 mins by aggregometry (reference value: 49.62 +/- 2.90%); format: functional, cell-based; conditions: Sus scrofa
[4] = test system: Rattus norvegicus; test: Antithrombotic activity in pentobarbital sodium anesthetized Wistar rat assessed as decrease in thrombus weight at 10 nmol/kg, po (reference value: 28.21=/-1.11 mg); format: functional
How it was run: (§1)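 Male Wistar rats (250–300 g) received test agents orally, dissolved in NS and kept on ice; NS served as the vehicle control. After 30 min, rats were anaesthetised with pentobarbital sodium (80.0 mg/kg, i.p.). The right carotid artery and left jugular vein were exposed and joined through a polyethylene tube holding a weighed 6 cm thread. Wet thrombus weight is reported as mean ± SD in mg.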

[5] = test system: Rattus norvegicus; test: Antithrombotic activity in pentobarbital sodium anesthetized Wistar rat assessed as decrease in thrombus weight at 100 nmol/kg, po (reference value: 28.21=/-1.11 mg); format: functional; how it was run: as §1
[6] = test system: Rattus norvegicus; test: Antithrombotic activity in pentobarbital sodium anesthetized Wistar rat assessed as decrease in thrombus weight at 1 nmol/kg, po; format: functional; how it was run: as §1
[7] = test system: Rattus norvegicus; test: Antithrombotic activity in pentobarbital sodium anesthetized Wistar rat assessed as decrease in thrombus weight at 0.1 nmol/kg, po; format: functional; how it was run: as §1
[8] = test system: Rattus norvegicus; test: Antithrombotic activity in po dosed Wistar rat assessed as decrease in thrombus weight; format: functional, organism-based; how it was run: as §1
[9] = Antiplatelet activity in pig platelet assessed as inhibition of ADP-induced aggregation at 1.7 mM measured for 5 mins by aggregometry; format: functional, Sus scrofa; design: scale not given: the % may be the effect or the level left
[10] = Antiplatelet activity in pig platelet assessed as inhibition of platelet activating factor-induced aggregation at 1.7 mM measured for 5 mins by aggregometry; format: functional, Sus scrofa; design: scale not given: the % may be the effect or the level left
[11] = Antiplatelet activity in pig platelet assessed as inhibition of arachidonic acid-induced aggregation at 1.7 mM measured for 5 mins by aggregometry; format: functional, Sus scrofa; design: scale not given: the % may be the effect or the level left
[12] = test system: Rattus norvegicus; test: Antithrombotic activity in pentobarbital sodium anesthetized Wistar rat assessed as thrombus weight at 160 umol/kg, po (reference value: 28.21=/-1.11 mg); format: functional; how it was run: as §1

SMILES | IC50 [1] [µM] | IC50 [2] [µM] | IC50 [3] [µM] | Activity [4] [mg] | also measured
C[C@@H]1N[C@H](C(=O)NNC(=O)[C@@H]2CCCN2)Cc2c1[nH]c1ccccc21 | 166 | 134 | 20.6 | 20.39 | –
C[C@@H]1N[C@H](C(=O)NNC(=O)[C@@H](N)CO)Cc2c1[nH]c1ccccc21 | 276 | 119 | 19.9 | 19.04 | –
C[C@@H]1N[C@H](C(=O)NNC(=O)[C@@H](N)Cc2ccccc2)Cc2c1[nH]c1ccccc21 | 307 | 109 | 7.1 | 21 | –
CC[C@H](C)[C@H](N)C(=O)NNC(=O)[C@@H]1Cc2c([nH]c3ccccc23)[C@H](C)N1 | 51.1 | 1.4 | 2.4 | 20.62 | –
C[C@@H]1N[C@H](C(=O)NNC(=O)[C@@H](N)Cc2cnc[nH]2)Cc2c1[nH]c1ccccc21 | 94.6 | 7.7 | 4.8 | 19.75 | –
C[C@@H]1N[C@H](C(=O)NN)Cc2c1[nH]c1ccccc21 | 611 | 111 | 21.5 | – | Activity [5]: 21.23 mg
C[C@@H]1N[C@H](C(=O)NNC(=O)[C@@H](N)CC(N)=O)Cc2c1[nH]c1ccccc21 | 609 | 507 | 19.7 | 20.42 | –
CSCC[C@H](N)C(=O)NNC(=O)[C@@H]1Cc2c([nH]c3ccccc23)[C@H](C)N1 | 417 | 52.9 | 21.7 | 18.55 | –
C[C@@H]1N[C@H](C(=O)NNC(=O)[C@@H](N)CCC(=O)OCc2ccccc2)Cc2c1[nH]c1ccccc21 | 524 | 362 | 6.3 | 21.36 | –
C[C@@H]1N[C@H](C(=O)NNC(=O)[C@@H](N)[C@@H](C)O)Cc2c1[nH]c1ccccc21 | 531 | 31.9 | 4.7 | 18.67 | Activity [6]: 22.77 mg; Activity [7]: 27.22 mg; Activity [8]: Dose-dependent effect
C[C@@H]1N[C@H](C(=O)NNC(=O)CN)Cc2c1[nH]c1ccccc21 | 722 | 348 | 20.7 | 23.74 | –
C[C@@H]1N[C@H](C(=O)NNC(=O)[C@@H](N)CCCCN)Cc2c1[nH]c1ccccc21 | 321 | 106 | 3.4 | 18.97 | –
C[C@@H]1N[C@H](C(=O)NNC(=O)[C@@H](N)Cc2ccc(O)cc2)Cc2c1[nH]c1ccccc21 | 152 | 12.7 | 13 | 20.24 | –
C[C@H](N)C(=O)NNC(=O)[C@@H]1Cc2c([nH]c3ccccc23)[C@H](C)N1 | 118 | 162 | 20 | 20.06 | –
CC(C)C[C@H](N)C(=O)NNC(=O)[C@@H]1Cc2c([nH]c3ccccc23)[C@H](C)N1 | 31.6 | 1.2 | 3.2 | 21.06 | –
CC(=O)Oc1ccccc1C(=O)O [ASPIRIN] | – | – | – | – | Activity [9]: 31.14%; Activity [10]: 33.22%; Activity [11]: 34.5%; Activity [12]: 18.24 mg
C[C@@H]1N[C@H](C(=O)NNC(=O)[C@@H](N)CCC(N)=O)Cc2c1[nH]c1ccccc21 | 598 | 267 | 18.5 | 21.01 | –
C[C@@H]1N[C@H](C(=O)NNC(=O)[C@@H](N)Cc2c[nH]c3ccccc23)Cc2c1[nH]c1ccccc21 | 21.7 | 4.3 | 0.6 | 18.87 | –
CC(C)[C@H](N)C(=O)NNC(=O)[C@@H]1Cc2c([nH]c3ccccc23)[C@H](C)N1 | 156 | 50 | 3.7 | 24.01 | –
C[C@@H]1N[C@H](C(=O)NNC(=O)[C@@H](N)CC(=O)OCc2ccccc2)Cc2c1[nH]c1ccccc21 | 117 | 196 | 5.2 | 19.65 | –

Source: ChEMBL document CHEMBL1811858, “A class of oral N-[(1S,3S)-1-methyl-1,2,3,4-tetrahydro-β-carboline-3-carbonyl]- N'-(amino-acid-acyl)hydrazine: discovery, synthesis, in vitro anti-platelet aggregation/in vivo anti-thrombotic evaluation and 3D QSAR analysis” (Eur J Med Chem, 2011)
